Screens as filed in PubChem.
Shown are actives, neighbours in structure and some others; about 3.8% of the full set was active somewhere.
Xi reactivation: reactivates the inactive X chromosome in mouse fibroblasts; XiGFP mouse fibroblasts, % GFP-positive cells imaging, 3 d; cells co-treated with 5-aza-dC sensitizer; scaled so ellipticine positive control = 100%; activation, % at 7.58 µM; 0.055% of 360,000 active; AID 743238;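 active = mean normalized replicate activation at least 10% and every replicate at or above 10%; inconclusive = only one of the two criteria met; inactive = mean below 10% and not all replicates reach 10%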
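Assay system – SV40-immortalized XiGFP fibroblast cells, line 68-5-11 · Buffer or medium – DMEM supplemented with 5-aza-dC as sensitizing agent · Dosing – one concentration, pinned · Benchmarks – positive control ellipticine, 6 µM final · Times – 3 days compound exposure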
ARNT-TACC3 inh: disrupts binding between human ARNT and TACC3 | Q9Y6A5 | AlphaScreen His-ARNT PAS-B/GST-TACC3 binding, luminescence; TACC3 fragment carries E629A point mutation | inhibition, % at 9.99 µM | 0.66% of 390,000 active | AID 623870;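 active = mean inhibition of replicates at least 50% and at least half of replicates each reaching 50%; inconclusive = half or more replicates reach 50% but mean below 50%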
FN deposition inh: fibronectin deposition inhibition; 0.086% of 350,000 active; AH1F fibroblasts, Alexa488-fibronectin deposition fluorescence, overnight; inhibition, % at 12.6 µM;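 active = mean inhibition across replicates of 30% or more, regardless of how many single replicates reach that level; inconclusive = mean under 30% yet at least half of replicates reach 30%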
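Material: AH1F fibroblast monolayer depositing Alexa488-labelled fibronectin into matrix | Input: 10000 AH1F cells/well | Medium: DMEM plus 2% serum, read in PBS | Reagent: Alexa488-fibronectin, 24 nM final in well | Compound dosing: One dose per compound, pinned | Schedule: 1 h adhesion, overnight exposure | Measured by: Fluorescence at 485 nm excitation, 525 nm emission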
DENV2 CPE rescue: protects cells from dengue virus 2 cytopathic effect. CPE inhibition, % at 9.99 µM. AID 651640. DENV2-infected cells, cytopathic effect rescue, plate reader. 1.7% of 350,000 active; in the data active = CPE inhibition above about 20%, passing the limit was not always enough; inconclusive = no clear call, values can overlap the other calls; tested in BHK-21 cells
SIRT5 block: sirtuin-5 (human) deacylase inhibition | Purified SirT5, succinyl-peptide AMC, trypsin-coupled fluorescence | inhibition, % at 15 µM | 1.1% of 330,000 active; in the data active = inhibition above about 15%; inconclusive = no clear call, values can overlap the other calls
Target sequence (Q9NXA8 whole entry, looked up): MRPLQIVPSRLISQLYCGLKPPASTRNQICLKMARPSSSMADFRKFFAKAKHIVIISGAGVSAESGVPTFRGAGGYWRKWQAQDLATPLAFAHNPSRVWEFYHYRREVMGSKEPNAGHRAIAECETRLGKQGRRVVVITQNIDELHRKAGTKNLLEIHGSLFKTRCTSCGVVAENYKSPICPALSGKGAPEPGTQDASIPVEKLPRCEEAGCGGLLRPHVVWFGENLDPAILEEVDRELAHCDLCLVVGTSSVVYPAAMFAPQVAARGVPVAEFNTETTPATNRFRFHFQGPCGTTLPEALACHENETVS
FGF22 binding: shifts melting point of recombinant human FGF22 | activity (Tm shift, normalised), % at 9.99 µM | Q9HCT0 | recombinant FGF22 thermal shift, SYPRO orange fluorescence; percent of sucrose octasulfate shift, DMSO zero | 1.5% of 340,000 active | AID 651658;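 active = mean Tm shift, scaled 0 neutral to 100 positive control, at about 1.3% or above, every replicate too, limit read from the data; inconclusive = no clear call, values can overlap the other calls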
Target sequence (Q9HCT0 whole entry, looked up): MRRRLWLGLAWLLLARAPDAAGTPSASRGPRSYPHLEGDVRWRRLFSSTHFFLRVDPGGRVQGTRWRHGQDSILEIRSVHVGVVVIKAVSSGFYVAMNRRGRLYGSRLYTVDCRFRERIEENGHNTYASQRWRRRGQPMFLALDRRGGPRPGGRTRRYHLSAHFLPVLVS
A number is an active result; ! = not confirmed by another sample.

Results for CC(C)Cc1nnc(NC(=O)Cc2ccc([N+](=O)[O-])cc2)s1 ?
Xi reactivation: inactive; ARNT-TACC3 inh: inactive; FN deposition inh: inactive; SIRT5 block: 28.8; FGF22 binding: inactive

What do the screens show for `COc1ccc(N2CCN(C(CNC(=O)C(=O)NCCCn3ccnc3)c3ccco3)CC2)cc1` (configuration not stated)?
Xi reactivation: inactive; ARNT-TACC3 inh: inactive; FN deposition inh: inactive; DENV2 CPE rescue: inactive; SIRT5 block: inactive; FGF22 binding: inactive

Results for C[C@H](CO)N1C[C@H](C)[C@H](CN(C)Cc2cccnc2)Oc2cc(C#CC3CCCCC3)ccc2S1(=O)=O ?
Xi reactivation: inactive; ARNT-TACC3 inh: inactive; DENV2 CPE rescue: inactive; SIRT5 block: 12; FGF22 binding: inactive

How did CCCNC(=O)[C@@H]1[C@@H](CO)[C@@H]2Cn3c(cccc3=O)[C@@H]2N1CCC(F)(F)F do in these assays?
Xi reactivation: inactive; ARNT-TACC3 inh: inactive; DENV2 CPE rescue: inactive; SIRT5 block: inactive; FGF22 binding: inactive

What do the screens show for `COc1ccc(NC(=O)N(C)C[C@@H]2Oc3ccc(NS(C)(=O)=O)cc3CC(=O)N([C@H](C)CO)C[C@@H]2C)cc1`?
Xi reactivation: inactive; ARNT-TACC3 inh: inactive; FN deposition inh: inactive; DENV2 CPE rescue: 34; SIRT5 block: inactive; FGF22 binding: inactive

Results for CCCCCC(=O)Nc1nc(C)c(-c2csc(Nc3cc(Cl)ccc3OC)n2)s1 ?
Xi reactivation: inactive; ARNT-TACC3 inh: inactive; FN deposition inh: inactive; DENV2 CPE rescue: inactive; SIRT5 block: 24; FGF22 binding: inactive

What do the screens show for `COCCNc1nnc(SCC(=O)N(C)c2c(N)n(Cc3ccccc3)c(=O)[nH]c2=O)s1`?
Xi reactivation: inactive; FN deposition inh: inactive; DENV2 CPE rescue: inactive; SIRT5 block: inactive; FGF22 binding: inactive

Results for C[C@H]1CN([C@@H](C)CO)S(=O)(=O)c2ccc(C3=CCCC3)cc2O[C@@H]1CN(C)C(=O)CC1CC1 ?
Xi reactivation: inactive; ARNT-TACC3 inh: inactive; DENV2 CPE rescue: 70; SIRT5 block: inactive; FGF22 binding: inactive

What do the screens show for `CC=Cc1ccc2n(c1=O)C[C@H]1[C@H](CO)[C@@H](C(=O)NCc3ccccc3)[C@@H]2N1CC` (mixture of isomers)?
Xi reactivation: inactive; ARNT-TACC3 inh: inactive; DENV2 CPE rescue: inactive; SIRT5 block: inactive; FGF22 binding: 1.4

What do the screens show for `Cc1cc(C)n(-c2n[nH]c(C)c2[N+](=O)[O-])n1`?
Xi reactivation: inactive; ARNT-TACC3 inh: inactive; FN deposition inh: inactive; DENV2 CPE rescue: inactive; SIRT5 block: inactive; FGF22 binding: 44.4

What do the screens show for `COc1cc(/C=N/NC(=O)CCN2CCN(Cc3ccccc3)CC2)cc(OC)c1OC`?
Xi reactivation: inactive; ARNT-TACC3 inh: inactive; FN deposition inh: inactive

How did C[C@@H]1CN([C@H](C)CO)C(=O)c2cc(NC(=O)Nc3ccc4c(c3)OCO4)ccc2O[C@@H](C)CCCCO[C@H]1CN(C)S(=O)(=O)c1ccc(Cl)cc1 do in these assays?
Xi reactivation: inactive; ARNT-TACC3 inh: inactive; FN deposition inh: inactive; DENV2 CPE rescue: 38.2; SIRT5 block: inactive; FGF22 binding: inactive

How did COCC(=O)N1CC2(C1)[C@H](c1ccc(-c3ccc(F)cc3)cc1)[C@@H](CO)N2C(=O)C1CC1 do in these assays?
Xi reactivation: inactive; DENV2 CPE rescue: inactive; SIRT5 block: inactive; FGF22 binding: inactive

How did Cc1ccc(S(=O)(=O)NCC[C@H]2CC[C@H](NC(=O)Nc3ccccc3F)[C@H](CO)O2)cc1 do in these assays?
Xi reactivation: inactive; ARNT-TACC3 inh: inactive; DENV2 CPE rescue: inactive; SIRT5 block: inactive; FGF22 binding: inactive

What do the screens show for `COc1cccc(-n2c(SCC(=O)NC3CC3)nc3ccccc3c2=O)c1`?
Xi reactivation: inactive; FN deposition inh: inactive; DENV2 CPE rescue: inactive; FGF22 binding: 43

How did Cc1ccc2nc(C(=O)N3CCc4c([nH]c5ccccc45)C3c3ccccn3)cn2c1 (configuration not stated) do in these assays?
Xi reactivation: inactive; ARNT-TACC3 inh: inactive; FN deposition inh: inactive; DENV2 CPE rescue: inactive; SIRT5 block: inactive; FGF22 binding: 43.0

Results for CO[C@H]1CN(C)C(=O)c2cc(NS(C)(=O)=O)ccc2OC[C@H](C)N(C(=O)C2CC2)C[C@H]1C ?
Xi reactivation: inactive; ARNT-TACC3 inh: inactive; FN deposition inh: inactive; DENV2 CPE rescue: inactive; SIRT5 block: inactive; FGF22 binding: inactive

Results for COc1ccccc1NC(=O)N1C[C@@H]2[C@H](c3ccccc31)[C@H](CO)N2C(C)=O ?
Xi reactivation: inactive; ARNT-TACC3 inh: inactive; DENV2 CPE rescue: inactive; SIRT5 block: inactive; FGF22 binding: inactive

How did C[C@@H]1CCCCO[C@@H](CN(C)C(=O)Cc2ccccc2)[C@@H](C)CN([C@@H](C)CO)C(=O)c2cc(NC(=O)Nc3ccc4c(c3)OCO4)ccc2O1 do in these assays?
Xi reactivation: inactive; ARNT-TACC3 inh: inactive; DENV2 CPE rescue: inconclusive; SIRT5 block: inactive; FGF22 binding: inactive
